Experimental data published in ChEMBL document CHEMBL1128463, “Design, synthesis, and antiviral activity of certain 2,5,6-trihalo-1-(beta-D-ribofuranosyl)benzimidazoles” (J Med Chem, 1995).

Columns and labels:
HFF = assay: Compound was evaluated for the visual cytotoxicity scored on HFF cells at time of HCMV plaque enumeration; type: functional, cell-based; details: Homo sapiens
Summary of the method: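 Stationary HFF cells not affected by virus in the HCMV plaque assay, inspected microscopically for cytotoxicity when plaques were counted (after 7–10 days at 37 °C). Reported as IC50.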

Human betaherpesvirus 5 [1] = assay: Compound was evaluated for the antiviral activity against HCMV determined by using Plaque assay; type: functional, organism-based
Summary of the method: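 Towne strain HCMV (plaque-purified P0) on HFF monolayers, about 100 PFU/cm², 2 h adsorption at 37 °C. Compounds added in growth medium, four to eight concentrations, duplicate wells. Incubated 7–10 days at 37 °C, then crystal violet stain and microscopic plaque count. Percent plaque reduction versus no-drug wells, regressed on log concentration to give IC50.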

KB = assay: Compound was evaluated for the inhibition of KB cell growth determined in quadruplicate assay; type: functional, cell-based; details: Homo sapiens
Summary of the method: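 KB cells at 3000–5000/well, compound added in quadruplicate at six to eight concentrations, 48 h at 37 °C (about two population doublings). Cells fixed with ethanol, stained with crystal violet, eluted dye read at 570 nm. IC50 from regression of percent inhibition on log concentration.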

Human alphaherpesvirus 1 = assay: Compound was evaluated for the antiviral activity against HSV-1 determined by using ELISA method; type: functional, organism-based
Summary of the method: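 HSV-1 (KOS strain in most experiments) at 100 PFU/well on BSC-1 cells (10 000/well), drug in quadruplicate, 3–5 days at 37 °C. Wells blocked, probed with HRP-conjugated rabbit anti-HSV-1 antibody, developed with tetramethylbenzidine and read at 450 and 570 nm. Percent absorbance reduction versus virus-only wells; IC50 from regression on log concentration.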

Human betaherpesvirus 5 [2] = assay: Compound was evaluated for the antiviral activity against HCMV determined by using Yield reduction assay; type: functional
Summary of the method: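 HFF cells at 12 500 cells/well, infected with Towne HCMV at MOI 0.5–1 PFU/cell. Compounds added after adsorption, 1:3 serial dilutions spanning about 1000-fold (e.g. 100–0.14 μM), in duplicate. 7 days at 37 °C, one freeze-thaw, then progeny titred by plaque count on fresh HFF plates. Reported as IC90.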

Compound	IC50 (HFF)	IC50 (Human betaherpesvirus 5 [1])	IC50 (KB)	IC50 (Human alphaherpesvirus 1)	IC90 (Human betaherpesvirus 5 [2])
Clc1cc2nc(Br)[nH]c2cc1Cl	21 µM	12 µM	56 µM	–	–
Clc1nc2cc(Cl)c(Cl)cc2[nH]1	24 µM	6.4 µM	19 µM	51 µM	–
OC[C@H]1O[C@H](n2c(Br)nc3cc(Cl)c(Cl)cc32)[C@@H](O)[C@H]1O	118 µM	0.7 µM	> 100 µM	130 µM	0.2 µM
CC(=O)OC[C@H]1O[C@@H](n2c(Br)nc3cc(Cl)c(Cl)cc32)[C@H](OC(C)=O)[C@@H]1OC(C)=O	100 µM	1.5 µM	25 µM	> 100 µM	0.2 µM
CC(=O)OC[C@H]1O[C@@H](n2c(Cl)nc3cc(Cl)c(Cl)cc32)[C@H](OC(C)=O)[C@@H]1OC(C)=O	100 µM	2 µM	> 100 µM	–	0.2 µM
OC[C@H]1O[C@@H](n2c(Cl)nc3cc(Cl)c(Cl)cc32)[C@H](O)[C@@H]1O	238 µM	2.9 µM	210 µM	102 µM	1.4 µM
Nc1nc2cc(Cl)c(Cl)cc2n1C1O[C@H](CO)[C@@H](O)[C@H]1O (some centres not stated)	32 µM	40 µM	40 µM	50 µM	8 µM
OC[C@H]1OC(n2c(I)nc3cc(Cl)c(Cl)cc32)[C@H](O)[C@@H]1O (some centres not stated)	118 µM	30 µM	23 µM	21 µM	26 µM
OC[C@H]1OC(n2c(O)nc3cc(Cl)c(Cl)cc32)[C@H](O)[C@@H]1O (some centres not stated)	100 µM	> 100 µM	–	–	–
O=[N+]([O-])c1c(Cl)c(Cl)cc2c1nc(O)n2C1O[C@H](CO)[C@@H](O)[C@H]1O (some centres not stated)	100 µM	> 100 µM	–	> 100 µM	–
Nc1nc2cc(Cl)c(Cl)cc2[nH]1	100 µM	100 µM	> 100 µM	> 100 µM	–
OC[C@H]1O[C@@H](n2cnc3cc(Cl)c(Cl)cc32)[C@H](O)[C@@H]1O [DICHLORORIBOBENZIMIDAZOLE]	24 µM	–	36 µM	–	19 µM
O=C(O)P(=O)(O)O [FOSCARNET SODIUM]	> 100 µM	–	–	–	–
Nc1nc2c(ncn2COC(CO)CO)c(=O)[nH]1 [GANCICLOVIR]	> 100 µM	–	> 100 µM	–	1.6 µM
